Experimental findings from ChEMBL document CHEMBL4190221, “Inhibition of Proliferation of Vascular Smooth Muscle Cells by Cucurbitanes from Momordica charantia” (J Nat Prod, 2017) are described below.

The test system of data set [1] is VSMC. Description: Cytotoxicity against Sprague-Dawley rat VSMC assessed as decrease in cell viability at 5 to 10 uM after 24 hrs by MTT assay. The format is cell-based. In outline:
(§1)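 Primary aortic smooth muscle cells from Sprague-Dawley rats, passages 7–10, grown in DMEM/10% FBS at 37 °C and seeded at 3.0 × 10^4 cells/mL. Cells were serum-starved 24 h, then exposed to compound for 24 h alongside a 0.1% DMSO control and a digitonin 100 μg/mL cytotoxicity control. MTT 5 mg/mL was added for 2 h, formazan taken up in DMSO, and OD read at 565 nm. Four independent experiments, each in triplicate.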
For orientation: Formazan colour is commonly taken as a measure of viable cells.

Data set [2] relates to VSMC. Description: Inhibition of PDGF-induced Sprague-Dawley rat VSMC proliferation at 5 to 10 uM pretreated for 2 hrs followed by PDGF stimulation measured after 24 hrs by MTT assay. Format: functional, cell-based. In outline:
(§2)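 Rat aortic VSMCs (Sprague-Dawley, passages 7–10) were seeded at 3.0 × 10^4 cells/mL, grown 24 h in DMEM/10% FBS, then serum-starved 24 h. Compound was added 2 h before PDGF 25 ng/mL, followed by 24 h more incubation. Paclitaxel 1 μM served as positive control. MTT read-out at 565 nm. Four independent experiments in triplicate, compared against PDGF-stimulated cells.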

The subject of data set [3] is VSMC. Nature of the data set: Cytotoxicity against Sprague-Dawley rat VSMC assessed as decrease in cell viability at >5 uM after 24 hrs by MTT assay. The format is cell-based. In outline:
as §1

Data set [4] deals with VSMC. Description: Cytotoxicity against Sprague-Dawley rat VSMC assessed as decrease in cell viability at 0.5 to 1 uM after 24 hrs by MTT assay. Format: cell-based. In outline:
as §1

Data set [5] relates to VSMC. Description: Inhibition of PDGF-induced Sprague-Dawley rat VSMC proliferation at 10 uM pretreated for 2 hrs followed by PDGF stimulation measured after 24 hrs by MTT assay relative to control. Format: functional. In outline:
as §2

Each structure is given as a SMILES string. Calls of active or inactive are those of the source. The calls are words filed in the database; no cut-off is given here.

The term inhibition denotes the drop in the measured response relative to a control, in per cent. With `COC(C)(C)/C=C/C[C@@H](C)[C@H]1CC[C@@]2(C)[C@@H]3[C@@H](O)C=C4[C@@H](CC[C@H](OC(=O)CC(=O)O)C4(C)C)[C@]3(C=O)CC[C@]12C`, in the data set on VSMC [1], the Activity result is on record as “Non-Toxic”. For the same molecule, the inhibition result in the data set on VSMC [2] is “Active”.

With `C[C@H](C/C=C/C(C)(C)O)[C@H]1CC[C@@]2(C)[C@@H]3[C@@H](O)C=C4[C@@H](CC[C@H](OC(=O)CC(=O)O)C4(C)C)[C@]3(C=O)CC[C@]12C`, the Activity result with VSMC [1] is reported as “Non-Toxic”. In the data set on VSMC [2], the inhibition entry is “Active”.

Turning to `COC(C)(C)/C=C/C[C@@H](C)[C@H]1CC[C@@]2(C)[C@@H]3C=C[C@@]45OC(=O)[C@]3(CC[C@]12C)[C@@H]4CC[C@H](OC(=O)CC(=O)O)C5(C)C`, the Activity entry in the data set with VSMC [3] is reported as “Toxic”; in the data set with VSMC [4] it was “Non-Toxic”.

For the molecule `CO[C@H]1O[C@]23C=C[C@@H]4[C@@]1(CC[C@]1(C)[C@@H]([C@H](C)C/C=C/C(C)(C)OC)CC[C@@]41C)[C@@H]2CC[C@H](OC(=O)CC(=O)O)C3(C)C`, in the data set on VSMC [1], the Activity result is on record as “Non-Toxic”. Also, the inhibition at 10 µM in the data set on VSMC [5] stood at 72.4%.

Take `CO[C@H]1O[C@]23C=C[C@@H]4[C@@]1(CC[C@]1(C)[C@@H]([C@H](C)C/C=C/C(C)(C)OC)CC[C@@]41C)[C@@H]2CC[C@H](OC(=O)C(=O)O)C3(C)C`: in the data set with VSMC [1], the Activity entry is given as “Non-Toxic”.

As for `C[C@H](C/C=C/C(C)(C)O)[C@H]1CC[C@@]2(C)[C@@H]3C=C[C@@]45OC(=O)[C@]3(CC[C@]12C)[C@@H]4CC[C@H](O[C@@H]1O[C@H](CO)[C@@H](O)[C@@H](O)[C@H]1O)C5(C)C`, in the data set with VSMC [1], the Activity entry is on record as “Non-Toxic”. Moreover, in the data set on VSMC [2], the inhibition result is “Active”.

As to `CO[C@H](C=C(C)C)C[C@@H](C)[C@H]1CC[C@@]2(C)[C@@H]3[C@@H](OC)C=C4[C@@H](CC[C@H](OC(=O)CC(=O)O)C4(C)C)[C@]3(C=O)CC[C@]12C`, the Activity entry in the data set on VSMC [1] was “Non-Toxic”. Besides, the inhibition at 10 µM in the data set on VSMC [5] amounted to 67.9%.
